T cruzi intra – inhibitors of intracellular Trypanosoma cruzi; intracellular Trypanosoma cruzi in host cells, plate reader; activity score (inhibition), % at 5.01 µM; 4.9% of 22,000 active; in the data active means activity score above about 55%;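 further: parasites and compound incubated about four days before reading; 0% = median of neutral control wells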
YB-1 expr inh – YB-1 expression inhibition | AID 434959 | U2OS, qRT-PCR YB-1 vs CDIP delta delta Cp, 16 h; stronger effect = higher value; zero = DMSO, each unit about twofold | 0.37% of 30,000 active | delta delta Cp (YB-1 minus CDIP) (concentration not given with the values);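 active means delta delta Cp rounded down to an integer at or above 3, about 3 SD of DMSO wells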;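 further: higher means less YB-1 transcript or more CDIP transcript relative to DMSO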
INS-1E ATP HTS – rescue of cytokine-induced death in INS-1E beta cells; INS-1E cytokine-induced death, ATP luminescence, 48 h; normalised: neutral wells 0, positive control 100; protection from cytokine-induced ATP loss, % at 10 µM; 0.1% of 20,000 active; AID 488910;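 active means mean replicate protection from cytokine-induced ATP loss at least 50% and at least 75% of replicates each reaching 50%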
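Assay system: INS-1E rat insulinoma cells. Amount: 8000 cells per well. Medium: phenol-red-free RPMI with 5% fetal bovine serum. Reagent: IL-1β, TNF-α and IFN-γ cytokine mix. Doses: one compound concentration, pin transfer. Schedule: 48 h co-treatment, 10 min post-lysis read. Detection: CellTiter-Glo luminescence measuring cellular ATP.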
Numbers without * were called inactive; nt = no result given. The sample as a whole holds a higher share of hits than the screen did.

SMILES | T cruzi intra | YB-1 expr inh | INS-1E ATP HTS
O=C(N/N=C/c1cc(Br)cc(Br)c1O)c1ccccn1 | 78* | -0.18 | -42
CCCC(O)C#Cc1cnc2c(c1)C(=O)N([C@H](C)CO)C[C@H](C)[C@H](CN(C)S(=O)(=O)c1ccc(F)cc1)O2 (some centres undefined) | 18 | -0.18 | nt
O=C(C1CC1(c1ccccc1)c1ccccc1)N1CCCCC1 (centres undefined) | nt | 0.093 | nt
C[C@@H]1CN([C@@H](C)CO)C(=O)Cc2cc(N(C)C)ccc2O[C@@H]1CN(C)Cc1ccc(C(=O)Nc2ccccc2N)cc1 | 50 | -0.31 | -17
COC(=O)CCCCCCC(=O)N/N=C/c1ccc2c(c1)Cc1ccccc1-2 | 26 | 0.44 | -2
C[C@@H]1CN([C@@H](C)CO)C(=O)c2cccc(NS(=O)(=O)c3ccc(Cl)cc3)c2O[C@H]1CN(C)C(=O)Nc1ccc(C(F)(F)F)cc1 | 0 | 0.098 | 4
C[C@H](CO)N1C[C@H](C)[C@H](CN(C)Cc2ccc(C(F)(F)F)cc2)Oc2ccc(NC(=O)Cc3cn(C)c4ccccc34)cc2CC1=O | 29 | 0.14 | -8
C[C@H]1CN([C@@H](C)CO)C(=O)CCCn2cc(nn2)CO[C@@H]1CN(C)Cc1ccncc1 | -8 | -0.62 | nt
C[C@H]1CN([C@@H](C)CO)C(=O)c2cccc(NC(=O)C3CCCCC3)c2O[C@@H]1CN(C)S(=O)(=O)c1ccc(Cl)cc1 | -12 | -0.56 | 3
C[C@@H]1CN([C@@H](C)CO)C(=O)c2cccc(NC(=O)c3ccncc3)c2O[C@@H]1CN(C)Cc1ccc(Cl)c(Cl)c1 | 68* | -0.41 | -8
C[C@@H]1Oc2c(c(O)c3c(c2C(CC(=O)O)c2ccccc2)OC(C)(C)C=C3)C(=O)[C@H]1C (some centres undefined) | nt | 0.43 | nt
C[C@H](CO)N1C[C@H](C)[C@@H](CN(C)Cc2ccc(Cl)c(Cl)c2)Oc2c(NC(=O)Nc3ccc(F)cc3)cccc2C1=O | 18 | 0.26 | -23
C[C@@H]1CN([C@H](C)CO)C(=O)c2cccc(NC(=O)NC3CCCCC3)c2O[C@H]1CN(C)CC1CCCCC1 | 83* | -0.7 | -57
C[C@@H]1CN([C@@H](C)CO)C(=O)c2cccc(NC(=O)c3ccncc3)c2O[C@H]1CN(C)CC1CC1 | 41 | -0.19 | 11
CCC(C)NC(=O)Cn1cnc2c1c(=O)n(C)c(=O)n2C (centres undefined) | nt | -0.35 | nt
C[C@H](CO)N1C[C@H](C)[C@@H](CN(C)CC2CCCCC2)Oc2c(NC(=O)c3ccncc3)cccc2C1=O | 57* | 1.3 | -6
C[C@H](CO)N1C[C@H](C)[C@H](CN(C)Cc2ccc(C(=O)Nc3ccccc3N)cc2)Oc2c(NC(=O)NC3CCCCC3)cccc2C1=O | 58* | -0.3 | -9

From PubChem BioAssay
